Assays:
MS2 coat protein [1] = test: apparent Kd, MS2 coat protein; higher = weaker binding; RNA-MaP array
Outline: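 Sequenced DNA templates on an Illumina sequencing chip were transcribed into the designed RNAs. These were incubated at room temperature in Tris-HCl pH 7.5 buffer containing KCl, MgCl2, BSA, DTT, tRNA and Tween20 with fluorescently labeled MS2 coat protein at 1.5 nM to 3 μM, with or without input ligand. Apparent Kd is the median of binding-curve fits per cluster, and designs with fewer than 10 clusters measured were excluded.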

MS2 coat protein [2] = test: apparent Kd, MS2 coat protein; higher = weaker binding; RNA-MaP array; FMN 200 µM where present
Outline: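 Two titrations, one without ligand and one with constant ligand, were run with SNAP-549-labelled MS2 coat protein from 0.7 or 1.5 nM, doubling to 3 µM. The targets were designs transcribed by stalled E. coli RNA polymerase on Illumina sequencing-chip clusters, in 100 mM Tris-HCl pH 7.5, 80 mM KCl, 4 mM MgCl2, BSA, DTT, yeast tRNA and Tween-20. The apparent Kd is the median of filtered per-cluster binding-curve fits, with green signal normalised to red-channel RNA signal and control-cluster median Fmax.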

[3] = designed as: ON switch for flavin mononucleotide, no ligand
[4] = ligand present: flavin mononucleotide, designed as: ON switch for flavin mononucleotide
[5] = designed as: OFF switch for flavin mononucleotide, no ligand
[6] = ligand present: flavin mononucleotide, designed as: OFF switch for flavin mononucleotide

## AAAACGGGUUAGAAGGGCAAUUUUGAUGACAGUGCAGGAUAUAACUUGUGUCCGAAUAUGGACAUGAGGAUCACCCAUGUUAGU
MS2 coat protein [1]; [3]
  apparent Kd: 468 nM
MS2 coat protein [1]; [4]
  apparent Kd: 185 nM

## AAAAUGGAUUGAACAUGAGGAUCACCCAUGUCCUGCCCGCAUUAGGAUAUCGAUAACUUGAGUACCGAGAAGGAAUGAUGAUCG
MS2 coat protein [1]; [3]
  apparent Kd: 12.6 nM
MS2 coat protein [1]; [4]
  apparent Kd: 13.2 nM

## AAAUCAAAGCAGAAGGAACAAUAAGCAUAAAGGUUAGGAUAUGCGUCAACGCAAAGUACAUGAGGAUCACCCAUGUUUAUAAGC
MS2 coat protein [1]; [3]
  apparent Kd: 7.37 nM
MS2 coat protein [1]; [4]
  apparent Kd: 6.77 nM

## AAAUUACACGAGAAGGGCAGUGAAUAUCUGUCUGCAGGAUAUCGCUACAUGAGGAUCACCCAUGUUUUCAGUAGUACUAGCGAA
MS2 coat protein [1]; [5]
  apparent Kd: 9.74 nM
MS2 coat protein [1]; [6]
  apparent Kd: 9.06 nM

## AACAAGGACAGAGGAUAUAUCAACAUUGAAGUAAUAGAAGGCUGAGAGAAUGAGACUCAUAAACAUGAGGAUCACCCAUGUAAC
MS2 coat protein [1]; [5]
  apparent Kd: 82.2 nM
MS2 coat protein [1]; [6]
  apparent Kd: 81.4 nM

## AACAAGUAGGAGAAGGUAGAUGAGACUGUGCACUAAGGAUAUCCAUACAUGAGGAUCACCCAUGUCUGGACUAGUAUAUGGACA
MS2 coat protein [1]; [5]
  apparent Kd: 5.74 nM
MS2 coat protein [1]; [6]
  apparent Kd: 5.69 nM

## AACAUGAGGAUCACCCAUGUUAGAAUAACAACGGAAAUAACAGAGGAUAUCGUUAAUUAAUAGCGCGAGAAGGCAGAAUUCAAA
MS2 coat protein [1]; [3]
  apparent Kd: 6.86 nM
MS2 coat protein [1]; [4]
  apparent Kd: 5.95 nM

## AAGAAGUACCAGAAGGGAGGAGGAAAUCUACAUGAGGAUCACCCAUGUACUUGCGGAUUUAAAUCUCAGGAUAUGGGAUACACA
MS2 coat protein [1]; [3]
  apparent Kd: 49.7 nM
MS2 coat protein [1]; [4]
  apparent Kd: 12.9 nM

## AAGCCCAGGACGGCCGCCACUGUAAAAUGGUGGUUCGCCUGUAAGAACAUGAGGAUCACCCAUGUCAGGACCGGGUCCACGAGUU
MS2 coat protein [1]; designed as: OFF switch for tryptophan, no ligand
  apparent Kd: 17.6 nM
MS2 coat protein [1]; ligand present: tryptophan, designed as: OFF switch for tryptophan
  apparent Kd: 27.1 nM

## UUUAUAAUAAGAUCAAUUAAUUAACAUGAGGAUCACCCAUGUGAGGAUAUCAGCUCGUGUAGAGCUGAGAAGGCACAAUAUAAG
MS2 coat protein [2]; [5]
  apparent Kd: 43.8 nM
MS2 coat protein [2]; [6]
  apparent Kd: 69.3 nM

## UUUAUACAUGAGGAUCACCCAUGUCAACAAAGUCGAGGAUAUGGGCAUAUUAUCUUAUUUCCAGAAGGCGAAUUCU
MS2 coat protein [2]; [3]
  apparent Kd: 233 nM
MS2 coat protein [2]; [4]
  apparent Kd: 73.3 nM

## UUUAUGUCAGGAUAUGAGUCGUAGAACAAUAGUACUACGUCUCAGAAGGGACAUGAGGAUCACCCAUGUGCCUC
MS2 coat protein [2]; [5]
  apparent Kd: 40.4 nM
MS2 coat protein [2]; [6]
  apparent Kd: 316 nM

## UUUAUGUCAGGAUAUGAUUAGAUCUACUUCGGUAGAUCUAAUCAGAAGGGACAUGAGGAUCACCCAUGUAGUUU
MS2 coat protein [2]; [5]
  apparent Kd: 111 nM
MS2 coat protein [2]; [6]
  apparent Kd: 226 nM

## UUUCCCUGGCAAGGAUAUCCUGUGCGGUUCCGGCUCGUGUCUGUUACAUGAGGAUCACCCAUGUGGGAGAAGGUGCCUGUGGCU
MS2 coat protein [2]; [5]
  apparent Kd: 53.2 nM
MS2 coat protein [2]; [6]
  apparent Kd: 232 nM

## UUUGAAUAAGUGAGGAUAUACUGUUAGUAAUGAUUGUAGAAGGUACAUGAGGAUCACCCAUGUUUAUUAUUUAU
MS2 coat protein [2]; [5]
  apparent Kd: 21.8 nM
MS2 coat protein [2]; [6]
  apparent Kd: 18.3 nM

## UUUGCAUUCCGAGGAUAUUCAGAUAAUAACUACACAUGAGGAUCACCCAUGUGGCGAUAGCCUAGGGAGAAGGCGGUUUGCUUU
MS2 coat protein [2]; [3]
  apparent Kd: 19.7 nM
MS2 coat protein [2]; [4]
  apparent Kd: 20.9 nM

## UUUGCAUUCCGAGGAUAUUCAUAUAAUAACUACACAUGAGGAUCACCCAUGUGGCGAUAGCCUAGGGAGAAGGCGGUUUGCUUU
MS2 coat protein [2]; [3]
  apparent Kd: 22.8 nM
MS2 coat protein [2]; [4]
  apparent Kd: 21.3 nM

## UUUGGGAACUCUAUGGGCCGCUACAUGAGGAUCACCCAUGUGCAGGAUAUAGGCGUUACUACCACCUAGAAGGGCACAGAAUGA
MS2 coat protein [2]; [5]
  apparent Kd: 32.5 nM
MS2 coat protein [2]; [6]
  apparent Kd: 47.6 nM

## UUUGUAUAGGUAGGAUAUACUUUCAAUUUUUUUUUCCUUACAUGAGGAUCACCCAUGUUUACAUUGUAGAAGGACCUCAUUGUU
MS2 coat protein [2]; [5]
  apparent Kd: 250 nM
MS2 coat protein [2]; [6]
  apparent Kd: 326 nM

## UUUGUCUGUGUGAGGAUAUACUUUGUUUGGUCGUUGUAGAAGGCACAUGAGGAUCACCCAUGUAUUUUGUUGUG
MS2 coat protein [2]; [5]
  apparent Kd: 28.7 nM
MS2 coat protein [2]; [6]
  apparent Kd: 31.7 nM

## UUUGUUGUUGUGAGGAUAUCGUAGUUAUUUUGAAACGAGAAGGCACAUGAGGAUCACCCAUGUUUGUUGAUGGU
MS2 coat protein [2]; [5]
  apparent Kd: 30.7 nM
MS2 coat protein [2]; [6]
  apparent Kd: 127 nM

## UUUUAACAUGAGGAUCACCCAUGUCGUUCAAAUCAAGGAUAUCAAGCGUGUGCGCACGCUUGAGAAGGUGAAGCUC
MS2 coat protein [2]; [3]
  apparent Kd: 54.2 nM
MS2 coat protein [2]; [4]
  apparent Kd: 191 nM

## UUUUAACAUGAGGAUCACCCAUGUGAGGAUAUCGAAAUUUAUAUUAAUAUUAUUUUUACGAGAAGGCACAUUUU
MS2 coat protein [2]; [5]
  apparent Kd: 90.3 nM
MS2 coat protein [2]; [6]
  apparent Kd: 95.4 nM

## UUUUAACAUGAGGAUCACCCAUGUGAGGAUAUCGAAAUUUAUAUUAAUAUUUAUAAAACGAGAAGGCACAUUUU
MS2 coat protein [2]; [5]
  apparent Kd: 104 nM
MS2 coat protein [2]; [6]
  apparent Kd: 82.8 nM

## UUUUAACAUGAGGAUCACCCAUGUGAGGAUAUCGAAAUUUAUAUUAAUAUUUAUAUAUCGAGAAGGCACAUUUU
MS2 coat protein [2]; [5]
  apparent Kd: 113 nM
MS2 coat protein [2]; [6]
  apparent Kd: 97.8 nM

## UUUUAACAUGAGGAUCACCCAUGUGAGGAUAUCGAAAUUUAUAUUUAUAUUAAUAUAACGAGAAGGCACAUUUU
MS2 coat protein [2]; [5]
  apparent Kd: 55.5 nM
MS2 coat protein [2]; [6]
  apparent Kd: 83.2 nM

## UUUUAACAUGAGGAUCACCCAUGUGAGGAUAUCGAAAUUUAUAUUUAUAUUUAUAUUUCGAGAAGGCACAUUUU
MS2 coat protein [2]; [5]
  apparent Kd: 176 nM
MS2 coat protein [2]; [6]
  apparent Kd: 156 nM

## UUUUACGUUUCGUAGCAGUGUCAUCGAGAAGGCCCUGACAUGAGGAUCACCCAUGUUGUUACAUGGGAGGAUAUCGAUGAUAAA
MS2 coat protein [2]; [3]
  apparent Kd: 15.9 nM
MS2 coat protein [2]; [4]
  apparent Kd: 5.75 nM

## UUUUACGUUUCGUAGCAGUGUCAUCGAGAAGGCCCUGACAUGAGGAUCACCCAUGUUGUUACAUGGGAGGAUAUCGAUGAUGGG
MS2 coat protein [2]; [3]
  apparent Kd: 41.3 nM
MS2 coat protein [2]; [4]
  apparent Kd: 6.93 nM

## UUUUACUUAGGAUAUACAUUUUUUUAUUUAUUUAUAAUAUUACAUGAGGAUCACCCAUGUAGAAGGGAGAUUUU
MS2 coat protein [2]; [5]
  apparent Kd: 77 nM
MS2 coat protein [2]; [6]
  apparent Kd: 63.4 nM

## UUUUCAUCAUCAGGAUAUUAACGUGGGCUACUUUAAGAAGGGAUAGUGGGAGAGCACGUGAAACAUGAGGAUCACCCAUGUUGU
MS2 coat protein [2]; [3]
  apparent Kd: 12.2 nM
MS2 coat protein [2]; [4]
  apparent Kd: 9.73 nM

## UUUUCUCGUGAGAAGGACAUGAGGAUCACCCAUGUAGGAUAUCGUGGGAGACAGGAAUUGAAUCUUCGGAUUCAAUUCCUGUCU
MS2 coat protein [2]; [3]
  apparent Kd: 104 nM
MS2 coat protein [2]; [4]
  apparent Kd: 8.82 nM

## UUUUCUUUUGUGAGGAUAUACUUCUUUUUCUUUUUGUAGAAGGCACAUGAGGAUCACCCAUGUUUUCUUUUCUC
MS2 coat protein [2]; [5]
  apparent Kd: 12.1 nM
MS2 coat protein [2]; [6]
  apparent Kd: 16 nM

## UUUUCUUUUGUGAGGAUAUACUUGUUUUUUUUUUUGUAGAAGGCACAUGAGGAUCACCCAUGUACUCUUUCCUG
MS2 coat protein [2]; [5]
  apparent Kd: 19.7 nM
MS2 coat protein [2]; [6]
  apparent Kd: 22.6 nM

## UUUUCUUUUGUGAGGAUAUACUUGUUUUUUUUUUUGUAGAAGGCACAUGAGGAUCACCCAUGUUUUCUUUUCUG
MS2 coat protein [2]; [5]
  apparent Kd: 17.1 nM
MS2 coat protein [2]; [6]
  apparent Kd: 19.4 nM

## UUUUGACAUGAGGAUCACCCAUGUGAGGAUAUGAUGCGAUCGUCGAAAGACGAUAGCAUCAGAAGGCACAUAUG
MS2 coat protein [2]; [5]
  apparent Kd: 112 nM
MS2 coat protein [2]; [6]
  apparent Kd: 336 nM

## UUUUGGUAAGGAUAUGCGUAGAUCUCGGAAACGAGAUCUACGCAGAAGGUACAUGAGGAUCACCCAUGUUGAUU
MS2 coat protein [2]; [5]
  apparent Kd: 24.2 nM
MS2 coat protein [2]; [6]
  apparent Kd: 83.3 nM

## UUUUGGUCAGGAUAUUGUUAGUUUAGUUGUUUGUAUUAGUUCGAGAAGGGACAUGAGGAUCACCCAUGUGAUUU
MS2 coat protein [2]; [5]
  apparent Kd: 99.2 nM
MS2 coat protein [2]; [6]
  apparent Kd: 102 nM

## UUUUUAAAUAUAGGAUAUGGAAACAUGAGGAUCACCCAUGUAUGAUAAGAUAAAUUAUGAUAUAGCCAGAAGGAUACAAUUUUU
MS2 coat protein [2]; [3]
  apparent Kd: 31.9 nM
MS2 coat protein [2]; [4]
  apparent Kd: 38.6 nM

## UUUUUCUGUGUGAGGAUAUACUUUGUUUGGUCGUUGUAGAAGGCACAUGAGGAUCACCCAUGUAGUUUGUUGUG
MS2 coat protein [2]; [5]
  apparent Kd: 23.9 nM
MS2 coat protein [2]; [6]
  apparent Kd: 33.1 nM

## UUUUUGUCAGGAUAUCGUUAAUUUAAUUGUUUGUAUUAGUUCGAGAAGGGACAUGAGGAUCACCCAUGUUUUUU
MS2 coat protein [2]; [5]
  apparent Kd: 23.9 nM
MS2 coat protein [2]; [6]
  apparent Kd: 39.6 nM

## UUUUUGUCAGGAUAUGCGUAGUAGAACAAUAGUACUACUACGUAGAAGGGACAUGAGGAUCACCCAUGUUCCUC
MS2 coat protein [2]; [5]
  apparent Kd: 14.4 nM
MS2 coat protein [2]; [6]
  apparent Kd: 20.5 nM

Source: the EternaBench riboswitch data
